Source: PMC9521027 (ACS Omega, 2022)
Numbering of substitutions follows the chain as printed.

Legend:
URAT1 WT = biological target: T1, URAT1 WT (Homo sapiens, UniProt Q96S37); assay: Competitive inhibition test of unlabeled uric acid on 14C-uric acid uptake; format: cell-based
T1 sequence (Q96S37 1-553): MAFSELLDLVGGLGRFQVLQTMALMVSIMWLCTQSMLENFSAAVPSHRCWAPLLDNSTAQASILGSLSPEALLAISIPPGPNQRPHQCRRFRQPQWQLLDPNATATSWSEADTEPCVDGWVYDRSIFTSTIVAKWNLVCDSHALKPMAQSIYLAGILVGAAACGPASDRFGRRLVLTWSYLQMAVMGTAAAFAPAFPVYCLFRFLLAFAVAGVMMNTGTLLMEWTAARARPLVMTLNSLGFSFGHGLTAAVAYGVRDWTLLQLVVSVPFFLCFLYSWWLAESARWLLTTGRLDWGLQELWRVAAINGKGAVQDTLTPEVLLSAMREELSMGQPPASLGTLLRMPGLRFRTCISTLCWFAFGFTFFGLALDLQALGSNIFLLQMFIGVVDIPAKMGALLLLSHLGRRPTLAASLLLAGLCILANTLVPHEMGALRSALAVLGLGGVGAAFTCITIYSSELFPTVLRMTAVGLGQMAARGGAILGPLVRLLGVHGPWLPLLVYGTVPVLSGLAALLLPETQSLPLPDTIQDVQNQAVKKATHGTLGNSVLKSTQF

URAT1 K393E mutant [1] = biological target: T2, URAT1 K393E mutant (Homo sapiens, UniProt Q96S37, K393E); assay: 14C-uric acid uptake assay in transfected HEK293 cells; format: cell-based; details: K393E, HEK293 cells
T2 sequence (Q96S37 1-553 K393E): T1 sequence (Q96S37 1-553) with K393E

URAT1 K393D mutant [2] = biological target: T3, URAT1 K393D mutant (Homo sapiens, UniProt Q96S37, K393D); assay: as above; format: cell-based; details: K393D, HEK293 cells
T3 sequence (Q96S37 1-553 K393D): T1 sequence (Q96S37 1-553) with K393D

URAT1 K393R mutant [3] = biological target: T4, URAT1 K393R mutant (Homo sapiens, UniProt Q96S37, K393R); assay: 14C-uric acid binding assay with membrane protein; details: 2.5 μg membrane protein, 25 μM 14C-uric acid, 30 min
T4 sequence (Q96S37 1-553 K393R): T1 sequence (Q96S37 1-553) with K393R

URAT1 K393E mutant [4] = biological target: T2, URAT1 K393E mutant; assay: 14C-uric acid binding assay with membrane protein; details: 2.5 μg membrane protein, 25 μM 14C-uric acid, 30 min
Method in brief: (§1)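 Membranes came from HEK293 cells transiently transfected (Lipofectamine 3000) with sequence-confirmed site-directed K393 mutant hURAT1 plasmids; control membranes came from cells transfected with pECFP empty vector. Cells were harvested in ice-cold 25 mM HEPES pH 7.3 with 125 mM sodium gluconate, and membranes were extracted with a kit. Protein was incubated at room temperature, then rapid-filtered, washed with ice-cold DPBS, dissolved in 0.1 M NaOH and scintillation-counted. n = 3, mean ± SD.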

URAT1 K393R mutant [5] = biological target: T4, URAT1 K393R mutant; assay: Competitive inhibition test of unlabeled uric acid on 14C-uric acid uptake; format: cell-based
URAT1 K393D mutant [6] = biological target: T3, URAT1 K393D mutant; assay: 14C-uric acid binding assay with membrane protein; details: 2.5 μg membrane protein, 25 μM 14C-uric acid, 30 min
Method in brief: as §1

IC50 (URAT1 WT): 115 ± 6.36 µM
14C-urate transport capacity lost compared with WT (URAT1 K393E mutant [1]): 70–80%
14C-urate transport capacity lost compared with WT (URAT1 K393D mutant [2]): 70–80%
14C-uric acid binding capacity compared with WT (URAT1 K393R mutant [3]): similar
14C-uric acid binding compared with WT (URAT1 K393E mutant [4]): significant loss
IC50 (URAT1 K393R mutant [5]): 113 ± 10.1 µM
14C-uric acid binding compared with WT (URAT1 K393D mutant [6]): significant loss
SMILES: O=c1[nH]c(=O)c2[nH]c(=O)[nH]c2[nH]1 [uric acid]
